pIC50, pKi: −log10 of the molar value. Blank lines part the entries; values can stand above or below the compound they belong to. Activity calls are given as the source filed them. The rule behind the calls is not given here.
What was measured:
[1] = target: T1, Tyrosine-protein phosphatase non-receptor type 1 (Homo sapiens) (UniProt P18031); experiment: Inhibition of human cloned PTP1B expressed in Escherichia coli TB1 at 15 uM
T1 sequence (whole entry): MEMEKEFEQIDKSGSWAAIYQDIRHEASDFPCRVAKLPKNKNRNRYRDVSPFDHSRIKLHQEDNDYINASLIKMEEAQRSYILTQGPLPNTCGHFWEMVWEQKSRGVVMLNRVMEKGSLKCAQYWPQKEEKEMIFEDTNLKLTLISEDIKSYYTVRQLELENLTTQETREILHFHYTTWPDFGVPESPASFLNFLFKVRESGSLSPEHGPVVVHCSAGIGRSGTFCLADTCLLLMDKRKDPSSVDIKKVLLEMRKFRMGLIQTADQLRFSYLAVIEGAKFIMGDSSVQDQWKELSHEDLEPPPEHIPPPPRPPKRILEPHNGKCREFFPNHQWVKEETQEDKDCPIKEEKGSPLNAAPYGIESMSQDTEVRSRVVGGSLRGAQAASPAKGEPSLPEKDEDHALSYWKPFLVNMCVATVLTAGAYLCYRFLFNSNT
Method in brief: (§1)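 GST-fused human enzymes (LMW-PTP IF1 or IF2, or PTP-1B) expressed in E. coli TB1, affinity-purified, thrombin-cleaved (3 h, 37 °C) and gel-filtered. […] Reaction stopped with 1 M KOH; p-nitrophenol read at 400 nm. Initial rates in triplicate; IC50 fitted to Vi/V° = IC50/(IC50+[I]); single-concentration lines give % inhibition.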

[2] = target: T2, Low molecular weight phosphotyrosine protein phosphatase (Homo sapiens) (UniProt P24666); experiment: Inhibition of human cloned LMW-PTP isoform 2 expressed in Escherichia coli TB1 at 15 uM; method in brief: as §1
T2 sequence (whole entry): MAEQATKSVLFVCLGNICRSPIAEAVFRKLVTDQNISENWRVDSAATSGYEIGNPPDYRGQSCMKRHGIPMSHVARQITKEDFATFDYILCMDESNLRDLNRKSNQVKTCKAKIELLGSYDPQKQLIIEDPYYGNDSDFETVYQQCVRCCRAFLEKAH

[3] = target: T2, Low molecular weight phosphotyrosine protein phosphatase (Homo sapiens); experiment: Inhibition of human cloned LMW-PTP isoform 1 expressed in Escherichia coli TB1 at 15 uM; method in brief: as §1
[4] = target: T3, Tyrosine-protein phosphatase non-receptor type 1 (Homo sapiens, UniProt P18031); experiment: Inhibition of human cloned PTP1B expressed in Escherichia coli TB1; method in brief: as §1
T3 sequence (P18031 whole entry): T1 sequence (whole entry)

[5] = target: T4, Low molecular weight phosphotyrosine protein phosphatase (Homo sapiens, UniProt P24666); experiment: Inhibition of human cloned LMW-PTP isoform 2 expressed in Escherichia coli TB1
T4 sequence (P24666 whole entry): T2 sequence (whole entry)

[6] = target: T4, Low molecular weight phosphotyrosine protein phosphatase; experiment: Inhibition of human cloned LMW-PTP isoform 1 expressed in Escherichia coli TB1
[7] = target: Insulin receptor (Homo sapiens) (UniProt P06213); experiment: Activation of human insulin receptor beta expressed in human HepG2 cells assessed as increase in tyrosine phosphorylation level at 10 uM after 90 mins by SDS-PAGE; format: cell-based
Method in brief: (§2)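 HepG2 cells grown in DMEM with 10% bovine calf serum, 37 °C, 5% CO2; subconfluent cells serum-starved 20 h. Inhibitor added to medium at 10 µM final, 90 min, 37 °C; 10 nM insulin, 0.5% DMSO and 10 µM orthovanadate as references. Lysis in SDS Laemmli buffer, SDS-PAGE, Western blot for phospho-IRβ, then stripped and reprobed for phospho-Akt, phosphotyrosine and actin. At least three separate experiments.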

[8] = target: Insulin receptor (Homo sapiens) (UniProt P06213); experiment: Activation of human insulin receptor beta expressed in human HepG2 cells assessed as stimulation of receptor phosphorylation at 10 uM after 90 mins by SDS-PAGE; format: cell-based; method in brief: as §2
[9] = target: Insulin receptor (Homo sapiens) (UniProt P06213); experiment: Activation of human insulin receptor beta expressed in human HepG2 cells assessed as increase in Akt phosphorylation level at 10 uM after 90 mins by SDS-PAGE; format: cell-based; method in brief: as §2
[10] = target: T2, Low molecular weight phosphotyrosine protein phosphatase (Homo sapiens); experiment: Inhibition of human cloned LMW-PTP isoform 1 expressed in Escherichia coli TB1 at 20 uM; method in brief: as §1
[11] = target: T2, Low molecular weight phosphotyrosine protein phosphatase (Homo sapiens); experiment: Inhibition of human cloned LMW-PTP isoform 2 expressed in Escherichia coli TB1 at 20 uM; method in brief: as §1
[12] = target: T1, Tyrosine-protein phosphatase non-receptor type 1 (Homo sapiens); experiment: Inhibition of human cloned PTP1B expressed in Escherichia coli TB1 at 20 uM; method in brief: as §1
[13] = target: T4, Low molecular weight phosphotyrosine protein phosphatase; experiment: Inhibition of human cloned LMW-PTP isoform 1 expressed in Escherichia coli TB1 by mixed type inhibition assay
[14] = target: T4, Low molecular weight phosphotyrosine protein phosphatase; experiment: Inhibition of human cloned LMW-PTP isoform 2 expressed in Escherichia coli TB1 by mixed type inhibition assay
[15] = target: T3, Tyrosine-protein phosphatase non-receptor type 1; experiment: Inhibition of human cloned PTP1B expressed in Escherichia coli TB1 by mixed type inhibition assay
[16] = target: T4, Low molecular weight phosphotyrosine protein phosphatase; experiment: Inhibition of human cloned LMW-PTP isoform 1 expressed in Escherichia coli TB1 by competitive inhibition assay
[17] = target: T4, Low molecular weight phosphotyrosine protein phosphatase; experiment: Inhibition of human cloned LMW-PTP isoform 2 expressed in Escherichia coli TB1 by competitive inhibition assay
[18] = target: T3, Tyrosine-protein phosphatase non-receptor type 1; experiment: Inhibition of human recombinant PTP1B

Sequence of Insulin receptor (Homo sapiens) (P06213 28-758 limits assumed): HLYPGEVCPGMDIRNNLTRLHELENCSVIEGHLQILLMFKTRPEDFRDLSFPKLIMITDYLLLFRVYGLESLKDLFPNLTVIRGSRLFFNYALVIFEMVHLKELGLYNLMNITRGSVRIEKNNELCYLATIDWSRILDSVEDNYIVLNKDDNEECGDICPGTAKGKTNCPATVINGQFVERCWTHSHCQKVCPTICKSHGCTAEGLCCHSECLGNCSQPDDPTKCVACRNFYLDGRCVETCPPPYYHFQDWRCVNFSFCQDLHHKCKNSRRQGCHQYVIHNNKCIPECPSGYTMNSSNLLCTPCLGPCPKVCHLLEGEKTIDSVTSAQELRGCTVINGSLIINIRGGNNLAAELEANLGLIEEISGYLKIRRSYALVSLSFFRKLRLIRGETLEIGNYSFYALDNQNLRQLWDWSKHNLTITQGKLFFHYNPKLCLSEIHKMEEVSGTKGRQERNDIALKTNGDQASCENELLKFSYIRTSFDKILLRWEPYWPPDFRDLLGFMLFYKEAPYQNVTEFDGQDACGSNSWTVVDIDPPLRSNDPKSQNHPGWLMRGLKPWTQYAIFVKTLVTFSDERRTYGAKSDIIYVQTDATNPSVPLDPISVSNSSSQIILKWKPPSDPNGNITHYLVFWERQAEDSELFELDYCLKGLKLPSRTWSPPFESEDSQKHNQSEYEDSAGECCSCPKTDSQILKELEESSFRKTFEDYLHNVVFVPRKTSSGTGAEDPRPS
Sequence of Insulin receptor (Homo sapiens) (P06213 763-1382 limits assumed): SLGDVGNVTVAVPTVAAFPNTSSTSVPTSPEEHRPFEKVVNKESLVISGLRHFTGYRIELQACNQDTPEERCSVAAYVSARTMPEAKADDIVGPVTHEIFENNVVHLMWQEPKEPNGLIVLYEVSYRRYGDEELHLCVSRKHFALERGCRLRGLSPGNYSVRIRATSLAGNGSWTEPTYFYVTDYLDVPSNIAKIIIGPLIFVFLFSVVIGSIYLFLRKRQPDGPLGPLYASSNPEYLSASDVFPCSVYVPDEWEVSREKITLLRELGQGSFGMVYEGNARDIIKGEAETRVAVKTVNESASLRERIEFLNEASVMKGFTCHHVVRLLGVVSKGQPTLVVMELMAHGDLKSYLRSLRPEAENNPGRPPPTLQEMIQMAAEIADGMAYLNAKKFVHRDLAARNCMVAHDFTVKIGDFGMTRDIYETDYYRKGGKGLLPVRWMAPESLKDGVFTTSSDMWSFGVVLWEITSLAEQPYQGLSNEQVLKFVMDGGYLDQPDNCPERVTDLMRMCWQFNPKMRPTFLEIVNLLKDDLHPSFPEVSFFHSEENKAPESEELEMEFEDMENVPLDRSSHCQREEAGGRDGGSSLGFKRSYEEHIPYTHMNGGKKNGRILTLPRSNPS

inhibition [1]: 0%
inhibition [2]: 10%
inhibition [3]: 10%
SMILES: O=c1c(Cc2ccccc2)c(Cc2ccc(O)cc2)oc2cc(O)ccc12

pIC50 [4]: 5.21
pIC50 [5]: 4.57
pIC50 [6]: 4.94
SMILES: O=C(O)c1cccc(-c2ccc(Cc3c(-c4ccc(O)cc4)oc4cc(O)ccc4c3=O)cc2)c1

inhibition [1]: 0%
inhibition [2]: 10%
inhibition [3]: 10%
SMILES: O=c1c(Cc2ccc(-c3ccccc3)cc2)c(CCCc2ccc(O)cc2)oc2cc(O)ccc12

inhibition [1]: 20%
pIC50 [5]: 4.76
pIC50 [6]: 5.07
SMILES: O=c1c(Cc2ccc(-c3ccccc3)cc2)c(Cc2ccc(O)cc2)oc2ccc(O)cc12

pIC50 [4]: 6.00
Activity [7]: Active
Activity [8]: Active
Activity [9]: Active
pIC50 [5]: 5.66
pIC50 [6]: 5.89
SMILES: O=C(O)c1ccc(-c2ccc(Cc3c(-c4ccc(O)cc4)oc4cc(O)ccc4c3=O)cc2)cc1O

inhibition [10]: 0%
inhibition [11]: 0%
inhibition [12]: 10%
SMILES: Oc1ccc(-c2ccccc2)c(O)c1

inhibition [1]: 4%
pKi [13]: 5.60
pKi [14]: 5.11
pKi [15]: 4.54
pIC50 [5]: 4.86
pIC50 [6]: 5.24
SMILES: O=c1c(Cc2ccc(-c3ccccc3)cc2)c(-c2ccc(O)cc2)oc2cc(O)ccc12

pIC50 [4]: 5.30
pIC50 [5]: 4.90
pIC50 [6]: 4.84
SMILES: O=c1c(Cc2ccc(-c3ccc(O)c(O)c3)cc2)c(-c2ccc(O)cc2)oc2ccccc12

pIC50 [4]: 5.70
pKi [16]: 6.57
pKi [17]: 6.47
Activity [7]: Active
Activity [8]: Active
pIC50 [5]: 5.52
pIC50 [6]: 5.96
SMILES: O=c1c(Cc2ccc(-c3ccccc3)cc2)c(-c2ccc(O)cc2)oc2cc(O)c(O)cc12

pIC50 [4]: 5.11
pKi [13]: 5.65
pKi [14]: 5.57
Activity [7]: Active
Activity [8]: Active
Activity [9]: Active
pIC50 [5]: 4.91
pIC50 [6]: 5.13
SMILES: O=c1c(Cc2ccc(-c3ccc(O)c(O)c3)cc2)c(-c2ccc(O)cc2)oc2cc(O)ccc12

inhibition [10]: 5%
inhibition [11]: 10%
inhibition [12]: 50%
SMILES: O=C(O)c1ccc(-c2cccc(Cc3c(-c4ccc(O)cc4)oc4cc(O)ccc4c3=O)c2)cc1O

inhibition [10]: 60%
inhibition [11]: 25%
inhibition [12]: 50%
SMILES: O=c1c(Cc2cccc(-c3ccc(O)c(O)c3)c2)c(-c2ccc(O)cc2)oc2cc(O)ccc12

inhibition [10]: 0%
inhibition [11]: 0%
inhibition [12]: 5%
SMILES: O=C(O)c1ccc(-c2ccccc2)cc1O

inhibition [1]: 10%
pIC50 [5]: 4.76
pIC50 [6]: 5.28
SMILES: O=c1c(Cc2ccc(-c3ccccc3)cc2)c(Cc2ccc(O)cc2)oc2cc(O)ccc12

inhibition [10]: 25%
inhibition [11]: 10%
inhibition [12]: 10%
SMILES: O=c1cc(-c2ccc(O)cc2)oc2cc(O)c(O)cc12

inhibition [1]: 20%
pIC50 [5]: 4.76
pIC50 [6]: 5.19
SMILES: O=c1c(Cc2ccc(-c3ccccc3)cc2)c(CCc2ccc(O)cc2)oc2cc(O)ccc12

pIC50 [4]: 6.05
pIC50 [5]: 5.24
pIC50 [6]: 6.15
SMILES: O=C(O)c1ccc(-c2ccc(Cc3c(-c4ccc(O)cc4)oc4ccccc4c3=O)cc2)cc1O

inhibition [1]: 0%
inhibition [2]: 10%
inhibition [3]: 10%
SMILES: O=c1cc(Cc2ccc(O)cc2)oc2cc(O)ccc12

pIC50 [4]: 4.77
SMILES: O=c1c(Cc2ccc(-c3ccc(O)cc3)cc2)c(-c2ccc(O)cc2)oc2cc(O)ccc12

inhibition [10]: 0%
inhibition [11]: 0%
inhibition [12]: 20%
SMILES: Oc1ccc(-c2ccccc2)cc1O

pIC50 [18]: 5.97
SMILES: O=C(c1ccc(O)cc1)c1oc2ccccc2c1-c1ccc(-c2ccc(O)cc2)cc1
